Activity calls are given as the source filed them. The calls are words filed in the database; no cut-off is given here.
Tests used:
A549 [1] = assay: Antiproliferative activity against human A549 cells at 100 uM after 72 hrs by MTT assay; assay type: functional; conditions: A549, 72 h, values are per cent of control
In short: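 MTT proliferation: A549 grown in medium with 10% FBS to 70-80% confluence, then exposed to compound for 24, 48 or 72 h. MTT added for 3 h at 37 °C, formazan dissolved in 2-propanol, OD 570 nm with 650 nm reference. Expressed as percent of control at 24 h; mean ± SE.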

A549 [2] = assay: Cytotoxicity against human A549 cells after 24 hrs by TB dye exclusion assay; assay type: functional, cell-based; conditions: A549, 24 h
A549 [3] = assay: Cytotoxicity against human A549 cells after 48 hrs by TB dye exclusion assay; assay type: functional, cell-based; conditions: A549, 48 h
A549 [4] = assay: Cytotoxicity against human A549 cells after 72 hrs by TB dye exclusion assay; assay type: functional, cell-based; conditions: A549, 72 h
A549 [5] = assay: Cytotoxicity against human A549 cells after 24 hrs by MTT assay; assay type: functional, cell-based; conditions: A549, 24 h
A549 [6] = assay: Cytotoxicity against human A549 cells after 48 hrs by MTT assay; assay type: functional, cell-based; conditions: A549, 48 h
A549 [7] = assay: Cytotoxicity against human A549 cells after 72 hrs by MTT assay; assay type: functional, cell-based; conditions: A549, 72 h
A549 [8] = assay: Cell cycle arrest in human A549 cells assessed as accumulation at G1 phase at 50 uM after 24 hrs; assay type: functional
In short: (§1)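 Flow cytometry of cell cycle: A549 (5 × 10^5 per 60 mm dish) treated next day with 50 or 100 µM for 24, 48 or 72 h. Adherent and floating cells pooled, fixed in PBS-MeOH 1:2 at 4 °C for at least 18 h, then stained 30 min in the dark with PI 50 µg/mL plus RNase A 50 µg/mL. Sub-G1 taken as the subdiploid fraction; at least three runs.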

A549 [9] = assay: Cell cycle arrest in human A549 cells assessed as accumulation at S phase at 50 uM after 24 hrs; assay type: functional; in short: as §1
A549 [10] = assay: Cell cycle arrest in human A549 cells assessed as accumulation at G2/M phase at 50 uM after 24 hrs; assay type: functional; in short: as §1
A549 [11] = assay: Cell cycle arrest in human A549 cells assessed as accumulation at subG1 phase at 50 uM after 24 hrs; assay type: functional; in short: as §1
A549 [12] = assay: Cell cycle arrest in human A549 cells assessed as accumulation at G1 phase at 50 uM after 48 hrs; assay type: functional; in short: as §1
A549 [13] = assay: Cell cycle arrest in human A549 cells assessed as accumulation at S phase at 50 uM after 48 hrs; assay type: functional; in short: as §1
A549 [14] = assay: Cell cycle arrest in human A549 cells assessed as accumulation at G2/M phase at 50 uM after 48 hrs; assay type: functional; in short: as §1
A549 [15] = assay: Cell cycle arrest in human A549 cells assessed as accumulation at subG1 phase at 50 uM after 48 hrs; assay type: functional; in short: as §1
A549 [16] = assay: Induction of apoptosis in human A549 cells assessed as PARP cleavage at 100 uM; assay type: functional, cell-based
A549 [17] = assay: Cell cycle arrest in human A549 cells assessed as accumulation at G1 phase at 50 uM after 72 hrs; assay type: functional; in short: as §1
A549 [18] = assay: Cell cycle arrest in human A549 cells assessed as accumulation at S phase at 50 uM after 72 hrs; assay type: functional; in short: as §1
A549 [19] = assay: Cell cycle arrest in human A549 cells assessed as accumulation at G2/M phase at 50 uM after 72 hrs; assay type: functional; in short: as §1
A549 [20] = assay: Cell cycle arrest in human A549 cells assessed as accumulation at subG1 phase at 50 uM after 72 hrs; assay type: functional; in short: as §1
A549 [21] = assay: Cell cycle arrest in human A549 cells assessed as accumulation at G1 phase at 100 uM after 24 hrs; assay type: functional; in short: as §1
A549 [22] = assay: Cell cycle arrest in human A549 cells assessed as accumulation at S phase at 100 uM after 24 hrs; assay type: functional; in short: as §1
A549 [23] = assay: Cell cycle arrest in human A549 cells assessed as accumulation at G2/M phase at 100 uM after 24 hrs; assay type: functional; in short: as §1
A549 [24] = assay: Cell cycle arrest in human A549 cells assessed as accumulation at subG1 phase at 100 uM after 24 hrs; assay type: functional; in short: as §1
A549 [25] = assay: Cell cycle arrest in human A549 cells assessed as accumulation at G1 phase at 100 uM after 48 hrs; assay type: functional; in short: as §1
A549 [26] = assay: Cell cycle arrest in human A549 cells assessed as accumulation at S phase at 100 uM after 48 hrs; assay type: functional; in short: as §1
A549 [27] = assay: Cell cycle arrest in human A549 cells assessed as accumulation at G2/M phase at 100 uM after 48 hrs; assay type: functional; in short: as §1

Compound C=C1OC(=O)/C(=C/CCCCCCCCCCCCC)[C@@H]1O [ISOOBTUSILACTONE A] has a growth, % of control at 100 µM (A549 [1]) of 2.75%, an IC50 (A549 [2]) of 4.17 µM and an IC50 (A549 [3]) of 0.891 µM. For the same compound, the IC50 (A549 [4]) was 0.724 µM, the IC50 (A549 [5]) was 5.13 µM and the IC50 (A549 [6]) was 1.95 µM. It also gave an IC50 (A549 [7]) of 1.02 µM, an Activity (A549 [8]) of 51.93% and an Activity (A549 [9]) of 30.81%. The Activity (A549 [10]) was 17.26%, the Activity (A549 [11]) was 16.69% and the Activity (A549 [12]) was 37.37%. The Activity (A549 [13]) was 46.72%, the Activity (A549 [14]) was 15.91% and the Activity (A549 [15]) was 36.73%. For the same compound, the Activity (A549 [16]) was “Active”, the Activity (A549 [17]) was 38.62% and the Activity (A549 [18]) was 47.74%. It also gave an Activity (A549 [19]) of 13.64%, an Activity (A549 [20]) of 54.08% and an Activity (A549 [21]) of 42.88%. It also gave an Activity (A549 [22]) of 38.95%, an Activity (A549 [23]) of 18.18% and an Activity (A549 [24]) of 25.63%. For the same compound, the Activity (A549 [25]) was 43.08%, the Activity (A549 [26]) was 41.33% and the Activity (A549 [27]) was 15.59%.
